In one assay the test system is Escherichia coli. Kind of assay: Antibacterial activity against Escherichia coli after 16 hrs. The format is functional.
The next assay deals with Bacillus subtilis. The assay is described as follows: Antibacterial activity against Bacillus subtilis after 16 hrs. The format is functional.
The test system of a further assay is Saccharomyces cerevisiae. Kind of assay: Antifungal activity against Saccharomyces cerevisiae after 16 hrs. It is filed as functional.
The next assay relates to Jurkat. The assay is described as follows: Growth inhibition of human Jurkat T cells at 1 ug/mL after 24 hrs. It is filed as functional, cell-based. In short, it runs like this: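 Cells kept in RPMI 1640 with 10% FBS at 37 °C, 5% CO₂. Harvested, counted and seeded at 200,000 cells/well (1 mL) in 48-well plates, then compound added. After 24 h incubation the cells were pelleted, washed in PBS and lysed. Lysate relative fluorescence measured on a fluorometer.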

The test system of assay [1] is PC-12. Kind of assay: Induction of neurite outgrowth in rat PC12 cells at 1 ug/mL after 6 days. It is filed as functional, cell-based. In short, it runs like this: (§1)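 Rat PC12 cells (ATCC CRL 1721) grown on collagen Type IV in RPMI 1640 with 10% heat-inactivated horse serum and 5% FBS, 37 °C, 5% CO₂. Seeded at 10,000 cells/well in collagen IV 96-well plates and allowed to adhere 24 h before compound. Tested in duplicate at final 100, 10 and 1 μg/mL; absolute EtOH as control. Neurite outgrowth and intercellular connections scored visually over 2 weeks.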

For assay [2], the system named is PC-12. Kind of assay: Induction of neurite outgrowth in rat PC12 cells assessed as neural extensions at 1 ug/mL after 5 days. The format is functional, cell-based. In short, it runs like this: as §1
Assay [3] concerns PC-12. The assay is described as follows: Induction of neurite outgrowth in rat PC12 cells at 10 ug/mL after 7 days. It is filed as functional, cell-based. In short, it runs like this:
as §1

Values after ≈ are worked out from the molar mass of the structure shown. Active and inactive are the calls of the source. The rule behind the calls is not given here. Some results are limits rather than exact numbers.

As for `O=CC1=CC=C(c2ccc3c(c2)Cc2ccccc2-3)CC1c1ccc([N+](=O)[O-])cc1` (centres undefined), the minimum inhibitory concentration (MIC) with Escherichia coli, in the assay on Bacillus subtilis and against Saccharomyces cerevisiae was above 100 mg/L throughout. Also, in the assay on Jurkat, the result was Active.
On to `O=CC1=CC=C(c2ccc(-c3ccccc3)cc2)CC1c1ccc([N+](=O)[O-])cc1` (centres undefined), for which the MIC in the assay with Escherichia coli, against Bacillus subtilis and against Saccharomyces cerevisiae was above 100 mg/L each time. Also, the outcome in the assay with Jurkat was Active.
As for `Cc1ccc(C2(C)CC(c3ccc(-c4ccccc4)cc3)=CC=C2C=O)o1` (centres undefined), the result with PC-12 [1], in the assay with PC-12 [2] and with Jurkat was Active. Further, the MIC against Escherichia coli, in the assay on Bacillus subtilis and against Saccharomyces cerevisiae was above 100 mg/L in each case.
Regarding `CC(C)=CCCC1=CC=C(C=O)C(C)(c2ccc(C)o2)C1` (centres undefined), the MIC against Escherichia coli, against Bacillus subtilis and against Saccharomyces cerevisiae was above 100 mg/L throughout.
As for `CN(C)c1ccc(-c2cc(-c3ccc(-c4ccccc4)cc3)ccc2C=O)cc1`, the MIC against Escherichia coli, in the assay on Bacillus subtilis and against Saccharomyces cerevisiae was above 100 mg/L each time.
Consider `Cc1ccc(C=O)c(-c2ccc(N(C)C)cc2)c1`, for which the MIC was above 100 mg/L in the assay on Escherichia coli, 10 mg/L (≈ 41.8 µM) against Bacillus subtilis and above 100 mg/L in the assay on Saccharomyces cerevisiae.
As to `CCCCC[C@H]1C(C)=CC=C(C=O)[C@H]1c1ccccc1`, the MIC against Escherichia coli, with Bacillus subtilis and against Saccharomyces cerevisiae was above 100 mg/L each time.
`Cc1ccc(C2=CC=C(C=O)C(c3ccc([N+](=O)[O-])cc3)C2)o1` (centres undefined): the MIC in the assay on Escherichia coli, against Bacillus subtilis and with Saccharomyces cerevisiae was above 100 mg/L each time.
As to `CN(C)c1ccc(C2CC(c3ccccc3)=CC=C2C=O)cc1` (centres undefined), the MIC in the assay on Escherichia coli, against Bacillus subtilis and with Saccharomyces cerevisiae was above 100 mg/L in each case.
Regarding `O=CC1=CC=C(c2ccccc2)CC1c1ccc([N+](=O)[O-])cc1` (centres undefined), the MIC against Escherichia coli, in the assay on Bacillus subtilis and against Saccharomyces cerevisiae was above 100 mg/L each time.
In the case of `CC(C)=CCC/C(C)=C/C[C@H]1C(C)=CC=C(C=O)[C@H]1c1ccc([N+](=O)[O-])cc1`, the MIC with Escherichia coli, with Bacillus subtilis and against Saccharomyces cerevisiae was above 100 mg/L in each case.
As for `CC1(c2ccc3ccccc3c2)CC(c2ccc3ccccc3c2)=CC=C1C=O` (centres undefined), the MIC with Escherichia coli, in the assay on Bacillus subtilis and in the assay with Saccharomyces cerevisiae was above 100 mg/L in each case.
Consider `CCC1(c2cccs2)C(C=O)=CC=C(c2cccs2)C1C` (centres undefined), for which the MIC against Escherichia coli, against Bacillus subtilis and against Saccharomyces cerevisiae was above 100 mg/L throughout.
With `CC1(c2ccc(Cl)s2)CC(c2ccc(Cl)s2)=CC=C1C=O` (centres undefined), the MIC in the assay on Escherichia coli, against Bacillus subtilis and against Saccharomyces cerevisiae was above 100 mg/L each time.
In the case of `CC1=C(/C=C/C(C)=C/C=C/C2=CC=C(C=O)C(c3ccc([N+](=O)[O-])cc3)C2)C(C)(C)CCC1` (centres undefined), the MIC against Escherichia coli, against Bacillus subtilis and in the assay on Saccharomyces cerevisiae was above 100 mg/L throughout.
Consider `CC1(c2ccccc2)CC(c2ccccc2)=CC=C1C=O` (centres undefined), for which the minimal inhibitory concentration (MIC) in the assay on Escherichia coli, with Bacillus subtilis and in the assay with Saccharomyces cerevisiae was above 100 mg/L throughout.
As to `CN(C)c1ccc(C2CC(c3ccc(Cl)s3)=CC=C2C=O)cc1` (centres undefined), the MIC against Escherichia coli, with Bacillus subtilis and with Saccharomyces cerevisiae was above 100 mg/L each time. In the assay on Jurkat, the result was Active.
On to `O=CC1=CC=C(c2cccs2)CC1c1ccc([N+](=O)[O-])cc1` (centres undefined), for which the MIC in the assay with Escherichia coli, against Bacillus subtilis and with Saccharomyces cerevisiae was above 100 mg/L in each case.
Take `CC1=CC=C(C=O)C(c2ccccc2)C1` (centres undefined): the MIC in the assay with Escherichia coli, in the assay on Bacillus subtilis and against Saccharomyces cerevisiae was above 100 mg/L in each case.
Regarding `CC1=C(/C=C/C(C)=C/C=C/C2=CC=C(C=O)C(c3ccccc3)C2)C(C)(C)CCC1` (centres undefined), the MIC against Escherichia coli, in the assay on Bacillus subtilis and against Saccharomyces cerevisiae was above 100 mg/L in each case.
In the case of `Cc1ccc(C2=CC=C(C=O)C(c3ccccc3)C2)o1` (centres undefined), the MIC with Escherichia coli, against Bacillus subtilis and against Saccharomyces cerevisiae was above 100 mg/L throughout.
Turning to `O=CC1=CC=C(c2ccc3ccccc3c2)CC1c1ccc([N+](=O)[O-])cc1` (centres undefined), the MIC in the assay on Escherichia coli, against Bacillus subtilis and against Saccharomyces cerevisiae was above 100 mg/L throughout.
Turning to `CN(C)c1ccc(C2CC(c3ccc4ccccc4c3)=CC=C2C=O)cc1` (centres undefined), the outcome in the assay on PC-12 [3] was Active. The MIC in the assay on Escherichia coli, against Bacillus subtilis and against Saccharomyces cerevisiae was above 100 mg/L throughout.
In the case of `CC1(c2cccs2)CC(c2cccs2)=CC=C1C=O` (centres undefined), the MIC with Escherichia coli, against Bacillus subtilis and against Saccharomyces cerevisiae was above 100 mg/L each time.
As to `CC(C)=CCCC1=CC=C(C=O)C(c2ccccc2)C1` (centres undefined), the MIC in the assay on Escherichia coli, in the assay on Bacillus subtilis and against Saccharomyces cerevisiae was above 100 mg/L each time.
Regarding `CC(C)=CCCc1ccc(C=O)c(-c2ccc(N(C)C)cc2)c1`, the MIC in the assay on Escherichia coli, in the assay with Bacillus subtilis and in the assay on Saccharomyces cerevisiae was above 100 mg/L throughout.
As to `CC(C)=CCC/C(C)=C/CCC1=CC=C(C=O)C(c2ccccc2)C1` (centres undefined), the MIC in the assay on Escherichia coli, against Bacillus subtilis and in the assay with Saccharomyces cerevisiae was above 100 mg/L throughout.
Take `CN(C)c1ccc(C2CC(c3ccc(-c4ccccc4)cc3)=CC=C2C=O)cc1` (centres undefined): the MIC in the assay on Escherichia coli, against Bacillus subtilis and in the assay with Saccharomyces cerevisiae was above 100 mg/L throughout.
For `CC1=C(/C=C/C2=CC=C(C=O)C(c3ccccc3)C2)C(C)(C)CCC1` (centres undefined), the MIC in the assay with Escherichia coli, against Bacillus subtilis and in the assay on Saccharomyces cerevisiae was above 100 mg/L throughout.
